Columns and labels:
PC-3 = test: Cytotoxicity against AR and BimS deficient human PC3 cells expressing p53 mutant, BimEL, BimL assessed as growth inhibition after 24 hrs by MTS assay; assay type: functional, cell-based; details: PC-3, 24 h
Summary of the method: (§1)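 Cell lines were obtained from ATCC, plated in 96-well plates, and exposed in triplicate to drug or vehicle for 24 h. Viability was measured by MTS absorbance at 490 nm, taken as a percentage of solvent-treated controls, and IC50 was derived.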

MDA-MB-468 = test: Cytotoxicity against ER deficient human MDA-MB-468 cells expressing p53 mutant, BimEL, BimL and BimS assessed as growth inhibition after 24 hrs by MTS assay; assay type: functional, cell-based; details: MDA-MB-468, 24 h
Summary of the method: (§2)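 ATCC breast cancer cells kept in RPMI-1640 with 5% FCS, insulin and glutamine under standard conditions. Cells in 96-well plates were treated in triplicate for 24 h with drug or vehicle. MTS viability was read as absorbance at 490 nm, expressed as a percentage of solvent controls, and IC50 was derived.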

MDA-MB-157 = test: Cytotoxicity against ER, BimL and BimS deficient human MDA-MB-157 cells expressing p53 mutant, BimEL assessed as growth inhibition after 24 hrs by MTS assay; assay type: functional, cell-based; details: MDA-MB-157, 24 h; summary of the method: as §2
SK-BR-3 = test: Cytotoxicity against ER deficient human SKBR3 cells expressing p53 mutant, BimEL, BimL and BimS assessed as growth inhibition after 24 hrs by MTS assay; assay type: functional, cell-based; details: SK-BR-3, 24 h; summary of the method: as §2
T47D = test: Cytotoxicity against BimL, BimS deficient human T47D cells expressing ER, p53 mutant, BimEL assessed as growth inhibition after 24 hrs by MTS assay; assay type: functional, cell-based; summary of the method: as §2
MCF7 [1] = test: Cytotoxicity against human MCF7 cells expressing ER, wild type p53, BimEL, BimL and BimS assessed as growth inhibition after 24 hrs by MTS assay; assay type: functional, cell-based; details: MCF7, 24 h; summary of the method: as §2
Hs-578T = test: Cytotoxicity against ER, BimEL, BimL and BimS deficient human Hs578T cells expressing p53 mutant assessed as growth inhibition after 24 hrs by MTS assay; assay type: functional, cell-based; summary of the method: as §2
IGROV-1 = test: Cytotoxicity against human IGROV1 cells expressing p53 mutant, BimEL, BimL and BimS assessed as growth inhibition after 24 hrs by MTS assay; assay type: functional, cell-based; details: IGROV-1, 24 h; summary of the method: as §1
MCF-10A = test: Cytotoxicity against ER, BimL and BimS deficient human MCF10A cells expressing wild type p53, BimEL assessed as growth inhibition after 24 hrs by MTS assay; assay type: cell-based; summary of the method: as §1
MCF7 [2] = test: Cytotoxicity against human MCF7 cells expressing ER assessed as growth inhibition after 24 hrs by MTS assay; assay type: functional, cell-based; details: MCF7, 24 h; summary of the method: as §2
MDA-MB-231 = test: Cytotoxicity against ER, BimEL, BimL and BimS deficient human MDA-MB-231 cells expressing p53 mutant assessed as growth inhibition after 24 hrs by MTS assay; assay type: functional, cell-based; details: MDA-MB-231, 24 h; summary of the method: as §2
LNCaP = test: Cytotoxicity against human LNCAP cells expressing AR, wild type p53, BimEL, BimL and BimS assessed as growth inhibition after 24 hrs by MTS assay; assay type: functional, cell-based; summary of the method: as §1
OVCAR-3 = test: Cytotoxicity against BimEL, BimL and BimS deficient human OVCAR3 cells expressing p53 mutant assessed as growth inhibition after 24 hrs by MTS assay; assay type: functional, cell-based; details: OVCAR-3, 24 h; summary of the method: as §1

## CCCCCCCCCCCCCCCCCC(=O)C[C@@H](O)COC(C)=O
PC-3
  IC50: > 39 µM
MDA-MB-468
  IC50: > 39 µM
MDA-MB-157
  IC50: > 39 µM
SK-BR-3
  IC50: > 39 µM
T47D
  IC50: 20.7 µM
MCF7 [1]
  IC50: 18.2 µM
Hs-578T
  IC50: > 39 µM
IGROV-1
  IC50: > 39 µM
MCF-10A
  IC50: > 39 µM
MCF7 [2]
  IC50: 17.1 µM
MDA-MB-231
  IC50: > 39 µM
LNCaP
  IC50: > 39 µM
OVCAR-3
  IC50: > 39 µM

## CCCCCCC(=O)C[C@@H](O)COC(C)=O
MCF7 [2]
  IC50: > 65 µM

## CCCCC/C=C\C/C=C\CCCCCCCC(=O)C[C@@H](O)COC(=O)c1ccccc1
MCF7 [2]
  IC50: 27 µM

## CCCCC/C=C\C/C=C\CCCCCCCC(=O)C[C@H](COC(=O)c1ccccc1)OC(=O)c1ccccc1
MCF7 [2]
  IC50: > 27 µM

## CCCCC/C=C\C/C=C\CCCCCCCC(=O)C[C@@H](O)COC(=O)c1ccc(Br)cc1
MCF7 [2]
  IC50: 23.8 µM

## CCCCC/C=C\C/C=C\CCCCCCCC(=O)C[C@H](COC(=O)c1ccc(Br)cc1)OC(=O)c1ccc(Br)cc1
MCF7 [2]
  IC50: > 21 µM

## CCCCC/C=C\C/C=C\CCCCCCCC(=O)/C=C/COC(=O)c1ccc([N+](=O)[O-])cc1
MCF7 [2]
  IC50: > 32 µM

## CCCCC/C=C\C/C=C\CCCCCCCC(=O)C[C@H](COC(=O)c1ccc([N+](=O)[O-])cc1)OC(=O)c1ccc([N+](=O)[O-])cc1
MCF7 [2]
  IC50: > 24 µM

## CCCCC/C=C\C/C=C\CCCCCCCC(=O)C[C@@H](O)COC(=O)c1ccncc1
MCF7 [2]
  IC50: 20.1 µM

## CCCCCCCCCCCCCCCCCC(=O)C(C)(C)[C@@H](O)COC(C)=O
MCF7 [2]
  IC50: 29 µM

## CCCCC/C=C\C/C=C\CCCCCCCC(=O)C[C@@H](O)COC(C)=O
PC-3
  IC50: 30 µM
MDA-MB-468
  IC50: 25 µM
MDA-MB-157
  IC50: 12.8 µM
SK-BR-3
  IC50: 19.7 µM
T47D
  IC50: 30.3 µM
MCF7 [1]
  IC50: 15.1 µM
Hs-578T
  IC50: 32.1 µM
IGROV-1
  IC50: 15.6 µM
MCF-10A
  IC50: > 39 µM
MCF7 [2]
  IC50: 15.1 µM
MDA-MB-231
  IC50: > 39 µM
LNCaP
  IC50: 22 µM
OVCAR-3
  IC50: 27.9 µM

Source: ChEMBL document CHEMBL1921794, “Synthesis and in vitro evaluation of analogues of avocado-produced toxin (+)-(R)-persin in human breast cancer cells” (Bioorg Med Chem, 2011)
